Source: ChEMBL document CHEMBL4229376, “Optimization of the pharmacokinetic properties of potent anti-trypanosomal triazine derivatives” (Eur J Med Chem, 2018)
The source made the active and inactive calls. No cut-off for these calls is given here.

Assays:
Leishmania infantum = assay: Antileishmanial activity against Leishmania infantum MHOM/MA (BE)/67 amastigotes infected in primary peritoneal mouse macrophages after 120 hrs by giemsa staining-based microscopic analysis; format: functional, organism-based; conditions: MHOM/MA (BE)/67, 120 h
[1] = test system: Trypanosoma brucei brucei; assay: Antitrypanosomal activity against Trypanosoma brucei brucei Squib 427 infected in Swiss mouse assessed as mouse survival at 50 mg/kg, po administered as single dose for 5 days and measured on day 14 post infection; format: functional, organism-based
Procedure, shortened: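 Acute T. b. brucei mouse infection model. Dosing was PO or IP at 10–50 mg/kg, once (SID) or twice (BID) daily for 5 days after infection, with 3 mice per group. […] Read-outs were mean survival time and survivors on day 14 post infection.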

[2] = test system: Trypanosoma brucei brucei; assay: Antitrypanosomal activity against Trypanosoma brucei brucei Squib 427 infected in Swiss mouse at 50 mg/kg, po administered as single dose after 24 hrs; format: functional, organism-based; conditions: Squib 427, 24 h
[3] = Drug metabolism in human plasma assessed as parent compound remaining after 15 mins by UPLC/MS/ESI analysis; format: ADME, cell-free; conditions: read-out: Stability
[4] = Drug metabolism in human plasma assessed as parent compound remaining after 30 mins by UPLC/MS/ESI analysis; format: ADME, cell-free; conditions: read-out: Stability
[5] = Drug metabolism in human plasma assessed as parent compound remaining after 1440 mins by UPLC/MS/ESI analysis; format: ADME, cell-free; conditions: read-out: Stability
Procedure, shortened: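 Compound incubated in human plasma for 24 h at 37 °C, and the fraction of parent compound remaining was determined.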

[6] = Protein binding in 10% FBS in Trypanosoma brucei culture medium at 2 uM after 6 hrs by equilibrium dialysis and LC-MS analysis; format: ADME, cell-free, Bos taurus, Serum; conditions: cattle, read-out: PB
[7] = Drug level in Swiss mouse blood infected with Trypanosoma brucei brucei Squib 427 at 25 mg/kg, po bid for 5 days measured after 1 hr after last dose by UPLC/MS/ESI analysis; format: ADME, organism-based; conditions: whole blood, read-out: Drug uptake
[8] = Drug uptake in Swiss mouse blood at 25 mg/kg, po administered as single dose after 0.5 hrs by UPLC/MS/ESI analysis; format: ADME, organism-based; conditions: whole blood, read-out: Drug uptake
Procedure, shortened: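 Mice were given the compound orally as a single dose of either 25 or 50 mg/kg, one group per dose. Plasma concentrations were followed over time up to 24 h, and the pharmacokinetic parameters were derived from the concentration-time profile.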

[9] = Half life in Swiss mouse infected with Trypanosoma brucei brucei Squib 427 at 50 mg/kg, po bid for 5 days after 24 hrs by UPLC/MS/ESI analysis; format: ADME, organism-based; conditions: in vivo
[10] = Tmax in Swiss mouse infected with Trypanosoma brucei brucei Squib 427 at 25 mg/kg, po administered as single dose after 24 hrs by UPLC/MS/ESI analysis; format: ADME, organism-based; conditions: in vivo
[11] = Clearance in Swiss mouse infected with Trypanosoma brucei brucei Squib 427 at 25 mg/kg, po administered as single dose after 24 hrs by UPLC/MS/ESI analysis; format: ADME, organism-based; conditions: in vivo
[12] = Cmax in Swiss mouse at 25 mg/kg, po administered as single dose after 24 hrs by UPLC/MS/ESI analysis; format: ADME, organism-based; design: dose 25 mg/kg, route oral; conditions: in vivo
Procedure, shortened: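 Mice in groups received one oral dose of 25 or 50 mg/kg. Plasma concentrations were followed over time up to 24 h, and PK parameters including T1/2 were derived from the concentration–time profile.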

[13] = Protein binding in mouse plasma assessed as drug recovery at 10 uM after 6 hrs by equilibrium dialysis and LC-MS analysis; format: ADME, cell-free; conditions: read-out: Drug recovery
[14] = Protein binding in 10% FBS in Trypanosoma brucei culture medium at 10 uM after 6 hrs by equilibrium dialysis and LC-MS analysis; format: ADME, cell-free, Bos taurus, Serum; conditions: cattle, read-out: PB

Nc1nc(Nc2ccc(F)cc2)nc(Oc2ccc(F)cc2)n1
IC50 (Leishmania infantum): > 64000 nM | Activity [1]: inactive | IC50 [2]: 630 nM | remaining at 0.25 h [3]: 80% | remaining at 0.5 h [4]: 91% | remaining at 24 h [5]: 87% | fraction unbound at 6 h, 2 µM [6]: 0.5 to 0.51 | concentration at 1 h [7]: 2410 ng/mL | concentration at 0.5 h [8]: 842 ng/mL | half-life [9]: 1.33 h | Tmax [10]: 0.8 h | CL/F [11]: 176 mL/min | Cmax [12]: 1180 ng/mL | recovery at 6 h, 10 µM [13]: 75.4% | fraction unbound at 6 h, 10 µM [14]: 0.498
